Counter-ions that a name gives are not always drawn. The source made the active and inactive calls. No cut-off for these calls is given here.
Assays:
Hs-578T [1] = assay: Antiinvasive activity against triple-negative human Hs578T cells assessed as downregulation of MMP9 level at 5 to 20 mM after 24 hrs by gelatin zymogram assay; format: functional, cell-based
Outline: (§1)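 Hs578T cells were cultured 24 h in serum-free medium containing compound at 0.05–0.2 mM or 5–20 mM. Gelatinolytic activity of the conditioned medium was resolved by gelatin zymography (MMP-2 72 kDa, MMP-9 92 kDa). Relative band intensities were quantified by densitometry.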

Hs-578T [2] = assay: Antiinvasive activity against triple-negative human Hs578T cells assessed as downregulation of MMP2 level by immunoblot analysis; format: functional, cell-based
Hs-578T [3] = assay: Antiinvasive activity against triple-negative human Hs578T cells at 10 mM after 17 hrs by light microscopic analysis; format: functional, cell-based
Outline: (§2)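 Transwell invasion with polycarbonate filters. 5 × 10^4 Hs578T cells were placed in the upper chamber with drug, and the lower chamber held serum-free medium with 0.1% BSA plus drug. After 17 h, cells invaded to the filter underside were counted by light microscopy (400×) in 13 fields per filter. Each sample was run in triplicate.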

Hs-578T [4] = assay: Antiinvasive activity against triple-negative human Hs578T cells assessed as downregulation of MMP2 level after 24 hrs by gelatin zymogram assay; format: functional, cell-based; outline: as §1
[5] = target: 5'-AMP-activated protein kinase catalytic subunit alpha-2 (Homo sapiens) (UniProt P54646); assay: Activation of AMPK in triple-negative human […] cells at 20 mM after 24 hrs by immunoblot analysis; format: cell-based
Outline: (§3)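 Hs578T cells exposed to compound for 24 h at 0.05–0.2 mM or 5–20 mM. Lysates were made in Triton X-100 buffer (pH 7.4, NaF, EGTA, DTT, Na3VO4, protease inhibitors) and run on 10% SDS–PAGE. Immunoblots were probed with anti-phospho AMPK or anti-phospho mTOR antibody.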

Hs-578T [6] = assay: Antiinvasive activity against triple-negative human Hs578T cells at 20 mM after 17 hrs by light microscopic analysis; format: functional, cell-based; outline: as §2
[7] = target: Serine/threonine-protein kinase mTOR (Homo sapiens) (UniProt P42345); assay: Inhibition of mTOR phosphorylation in triple-negative human […] cells at 20 mM after 24 hrs by immunoblot analysis; format: cell-based; outline: as §3
MDA-MB-231 [8] = assay: Induction of apoptosis in triple-negative human MDA-MB-231 cells assessed as dead cells at 10 mM after 24 hrs by annexin V-FITC/propidium iodide staining-based flow cytometric analysis relative to control; format: functional
Outline: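 MDA-MB-231 cells grown in DMEM at 37 °C, 5% CO2, then exposed for 24 h to agent dissolved in distilled water. Cells were stained at 1 × 10^6 cells/ml with FITC-annexin V and/or propidium iodide for flow cytometry and read as quadrant dot plots. Lower left is viable, lower right early apoptotic, upper quadrants late apoptotic/necrotic.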

MDA-MB-231 [9] = assay: Induction of apoptosis in triple-negative human MDA-MB-231 cells assessed as viable cells at 10 mM after 24 hrs by annexin V-FITC/propidium iodide staining-based flow cytometric analysis relative to control; format: functional; conditions: MDA-MB-231, 24 h, read-out: Activity
Outline: (§4)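 MDA-MB-231 cells treated 24 h at 0.1 or 10 mM were stained with FITC-annexin V and propidium iodide and analyzed by flow cytometry. Quadrants: annexin−/PI− viable; annexin+/PI− early apoptotic; PI+ late apoptotic/necrotic.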

MDA-MB-231 [10] = assay: Cytotoxicity against triple-negative human MDA-MB-231 cells assessed as growth inhibition after 24 hrs by MTT assay; format: functional, cell-based; conditions: MDA-MB-231, 24 h
Mus musculus [11] = assay: Toxicity in BALB/c athymic nude mouse xenografted with triple-negative human MDA-MB-231 cells assessed as body weight change at 500 mg/kg, po qd measured for 35 days relative to vehicle-treated control; format: organism-based; design: dose 500 mg/kg, route oral; conditions: in vivo, 840 h
Outline: (§5)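 MDA-MB-231 s.c. xenograft in nude mice (n = 6), dosed orally by gavage once daily for 35 days at 25–100 or 500 mg/kg. Body weights were recorded three times weekly and compared with vehicle-treated mice.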

MDA-MB-231 [12] = assay: Induction of apoptosis in triple-negative human MDA-MB-231 cells assessed as apoptotic cells at 10 mM after 24 hrs by annexin V-FITC/propidium iodide staining-based flow cytometric analysis relative to control; format: functional; outline: as §4
MDA-MB-231 [13] = assay: Induction of apoptosis in triple-negative human MDA-MB-231 cells assessed as early apoptotic cells at 10 mM after 24 hrs by annexin V-FITC/propidium iodide staining-based flow cytometric analysis relative to control; format: functional; outline: as §4
Hs-578T [14] = assay: Cytotoxicity against triple-negative human Hs578T cells assessed as growth inhibition after 24 hrs by MTT assay; format: functional, cell-based
Hs-578T [15] = assay: Antiinvasive activity against triple-negative human Hs578T cells at 5 mM after 17 hrs by light microscopic analysis relative to control; format: functional
Hs-578T [16] = assay: Antiinvasive activity against triple-negative human Hs578T cells after 17 hrs by light microscopic analysis; format: functional, cell-based
Outline: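 Transwell filter invasion assay; serum-free medium with 0.1% BSA plus drug in the lower chamber, 5 × 10⁴ Hs578T cells plus drug in the upper chamber. Invaded cells on the underside of the filter counted by light microscopy at 400× after 17 h, thirteen fields per filter, each sample in triplicate. Hs578T cultured in DMEM at 37 °C, 5% CO₂.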

Hs-578T [17] = assay: Antiinvasive activity against triple-negative human Hs578T cells at 0.2 mM after 17 hrs by light microscopic analysis relative to control; format: functional; outline: as §2
MDA-MB-231 [18] = assay: Induction of apoptosis in triple-negative human MDA-MB-231 cells assessed as viable cells at 0.1 mM after 24 hrs by annexin V-FITC/propidium iodide staining-based flow cytometric analysis relative to control; format: functional; conditions: MDA-MB-231, 24 h, read-out: Activity; outline: as §4
[19] = target: Serine/threonine-protein kinase mTOR (Homo sapiens) (UniProt P42345); assay: Inhibition of mTOR phosphorylation in triple-negative human […] cells at 0.2 mM after 24 hrs by immunoblot analysis; format: cell-based; outline: as §3
MDA-MB-231 [20] = assay: Induction of apoptosis in triple-negative human MDA-MB-231 cells assessed as apoptotic cells at 0.1 mM after 24 hrs by annexin V-FITC/propidium iodide staining-based flow cytometric analysis relative to control; format: functional; outline: as §4
Hs-578T [21] = assay: Antiinvasive activity against triple-negative human Hs578T cells assessed as downregulation of MMP9 level at 0.05 to 0.2 mM after 24 hrs by gelatin zymogram assay; format: functional, cell-based; outline: as §1
[22] = target: 5'-AMP-activated protein kinase catalytic subunit alpha-2 (Homo sapiens) (UniProt P54646); assay: Activation of AMPK in triple-negative human […] cells at 0.2 mM after 24 hrs by immunoblot analysis; format: cell-based; outline: as §3
Hs-578T [23] = assay: Ratio of compound activity to metformin activity for inhibition of triple-negative human Hs578T cells invasiveness; format: functional
Hs-578T [24] = assay: Ratio of metformin IC50 to compound IC50 for triple-negative human Hs578T cells; format: functional
Outline: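 Hs578T cells were exposed to compounds for 24 h and viability was read by MTT (4 h, formazan dissolved in DMSO, OD 540 nm), in triplicate. The ratio uses IC50 values from this assay.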

MDA-MB-231 [25] = assay: Antitumor activity against triple-negative human MDA-MB-231 cells xenografted in BALB/c athymic nude mouse assessed as tumor growth inhibition at 50 mg/kg, po qd measured for 35 days relative to vehicle-treated control; format: functional; conditions: MDA-MB-231, 840 h, read-out: TGI
Outline: (§6)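 MDA-MB-231 cells (5 × 10^6 in 0.1 mL serum-free medium) were injected s.c. into the right lower flank of nude mice. At tumor volumes of 100–130 mm³, mice (n = 6) received oral gavage once daily for 35 days at 25, 50, 100 or 500 mg/kg. Caliper volumes, (length × width²)/2, were taken three times weekly. Inhibition was calculated versus the vehicle group.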

MDA-MB-231 [26] = assay: Antitumor activity against triple-negative human MDA-MB-231 cells xenografted in BALB/c athymic nude mouse assessed as tumor growth inhibition at 100 mg/kg, po qd measured for 35 days relative to vehicle-treated control; format: functional; conditions: MDA-MB-231, 840 h, read-out: TGI; outline: as §6
MDA-MB-231 [27] = assay: Ratio of compound activity to metformin activity for tumor growth inhibition of triple-negative human MDA-MB-231 cells xenografted in BALB/c athymic nude mouse; format: functional
Mus musculus [28] = assay: Toxicity in BALB/c athymic nude mouse xenografted with triple-negative human MDA-MB-231 cells assessed as body weight change at 25 to 100 mg/kg, po qd measured for 35 days relative to vehicle-treated control; format: organism-based; design: dose 25-100 mg/kg, route oral; conditions: in vivo, 840 h; outline: as §5
[29] = target: Serine/threonine-protein kinase mTOR (Homo sapiens) (UniProt P42345); assay: Ratio of compound activity to metformin activity for inhibition of mTOR phosphorylation in triple-negative human […] cells; format: cell-based
MDA-MB-231 [30] = assay: Antitumor activity against triple-negative human MDA-MB-231 cells xenografted in BALB/c athymic nude mouse assessed as tumor growth inhibition at 25 mg/kg, po qd measured for 35 days relative to vehicle-treated control; format: functional; conditions: MDA-MB-231, 840 h, read-out: TGI; outline: as §6
[31] = target: 5'-AMP-activated protein kinase catalytic subunit alpha-2 (Homo sapiens) (UniProt P54646); assay: Ratio of compound activity to metformin activity for activation of AMPK in triple-negative human […] cells; format: cell-based
MDA-MB-231 [32] = assay: Induction of apoptosis in triple-negative human MDA-MB-231 cells assessed as dead cells at 0.1 mM after 24 hrs by annexin V-FITC/propidium iodide staining-based flow cytometric analysis relative to control; format: functional
Outline: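 MDA-MB-231 cells grown in DMEM at 37 °C, 5% CO2, then exposed for 24 h to agent dissolved in DMSO. Cells were stained at 1 × 10^6 cells/ml with FITC-annexin V and/or propidium iodide and analysed by flow cytometry as quadrant dot plots. Lower left is viable, lower right early apoptotic, upper right/left late apoptotic/necrotic (membrane integrity lost).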

MDA-MB-231 [33] = assay: Induction of apoptosis in triple-negative human MDA-MB-231 cells assessed as early apoptotic cells at 0.1 mM after 24 hrs by annexin V-FITC/propidium iodide staining-based flow cytometric analysis relative to control; format: functional; outline: as §4

5'-AMP-activated protein kinase catalytic subunit alpha-2 (Homo sapiens), sequence (P54646 whole entry, looked up): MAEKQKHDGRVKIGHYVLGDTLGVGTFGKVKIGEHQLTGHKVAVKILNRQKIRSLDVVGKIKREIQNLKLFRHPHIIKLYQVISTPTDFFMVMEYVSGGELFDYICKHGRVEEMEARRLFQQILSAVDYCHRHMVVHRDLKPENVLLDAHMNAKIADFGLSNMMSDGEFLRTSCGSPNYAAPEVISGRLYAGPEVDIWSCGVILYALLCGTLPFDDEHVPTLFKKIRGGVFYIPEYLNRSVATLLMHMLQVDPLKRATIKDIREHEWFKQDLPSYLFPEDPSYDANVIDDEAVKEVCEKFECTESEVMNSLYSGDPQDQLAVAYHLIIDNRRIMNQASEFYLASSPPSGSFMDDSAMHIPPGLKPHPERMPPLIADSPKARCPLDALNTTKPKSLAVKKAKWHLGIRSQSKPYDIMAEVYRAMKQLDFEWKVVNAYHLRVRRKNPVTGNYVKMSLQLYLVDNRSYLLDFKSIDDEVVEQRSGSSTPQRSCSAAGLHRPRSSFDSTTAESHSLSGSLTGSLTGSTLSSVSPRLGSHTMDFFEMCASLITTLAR

## CN(C)C(=N)NC(=N)N
Hs-578T [1]
  Activity: inactive
Hs-578T [2]
  Activity: Dose-dependent effect
Hs-578T [3]
  inhibition: inactive
Hs-578T [4]
  Activity: Dose-dependent effect
[5]
  Activity: Active
Hs-578T [6]
  inhibition: Active
[7]
  inhibition: Active

## CN(C)C(=N)NC(=N)N.Cl [METFORMIN HYDROCHLORIDE]
MDA-MB-231 [8]
  Activity: 0.5%
MDA-MB-231 [9]
  viability at 10000 µM: 82.4%
MDA-MB-231 [10]
  IC50: 58.4 mM
Mus musculus [11]
  Activity: Non-toxic
MDA-MB-231 [12]
  Activity: 15.3%
MDA-MB-231 [13]
  Activity: 1.8%
Hs-578T [14]
  IC50: 26.8 mM

## CN(C)C(=N)NC(=N)N.NCCCC(=O)O [listing 1 of 2 here]
MDA-MB-231 [10]
  IC50: 41.5 mM
Hs-578T [15]
  inhibition at 5000 µM: 43.6%
Hs-578T [14]
  IC50: 9.1 mM

## CC(C)C[C@H](CN)CC(=O)O.CN(C)C(=N)NC(=N)N [METFORMIN PREGABALIN SALT]
MDA-MB-231 [10]
  IC50: 17.7 mM
Hs-578T [15]
  inhibition at 5000 µM: 64.6%
Hs-578T [14]
  IC50: 7.2 mM

## CN(C)C(=N)NC(=N)N.NCCCC(=O)O [listing 2 of 2 here]
Hs-578T [16]
  Activity: Dose-dependent effect

## CN(C)C(=N)NC(=N)N.NCC1(CC(=O)O)CCCCC1 [METFORMIN GABAPENTIN SALT]
MDA-MB-231 [10]
  IC50: 16.1 mM
Hs-578T [15]
  inhibition at 5000 µM: 73.6%
Hs-578T [14]
  IC50: 4 mM

## CCCc1ccccc1Nc1nc(N)nc(N(C)C)n1.Cl
Hs-578T [17]
  inhibition at 200 µM: 36.6%
MDA-MB-231 [18]
  viability at 100 µM: 78.4%
[19]
  inhibition: Active
MDA-MB-231 [20]
  Activity: 17%
Hs-578T [21]
  Activity: inactive
MDA-MB-231 [10]
  IC50: 0.28 mM
Hs-578T [2]
  Activity: Dose-dependent effect
[22]
  Activity: Active
Hs-578T [23]
  Ratio: 100
Hs-578T [4]
  Activity: Dose-dependent effect
Hs-578T [24]
  Ratio IC50: 100
MDA-MB-231 [25]
  inhibition in vivo at 50 mg/kg: 17.4%
MDA-MB-231 [26]
  inhibition in vivo at 100 mg/kg: 27.9%
MDA-MB-231 [27]
  Ratio: 5
Mus musculus [28]
  Activity: Non-toxic
[29]
  Ratio: 100
MDA-MB-231 [30]
  inhibition in vivo at 25 mg/kg: 6.2%
[31]
  Ratio: 100
MDA-MB-231 [32]
  Activity: 1.6%
MDA-MB-231 [33]
  Activity: 3.1%
Hs-578T [14]
  IC50: 0.28 mM

## N=C(N)NC(=N)NCCc1ccccc1 [PHENFORMIN ACETIC ACID SALT]
MDA-MB-231 [10]
  IC50: 1.68 mM
Hs-578T [14]
  IC50: 0.9 mM

From ChEMBL document CHEMBL2346552, “A novel metformin derivative, HL010183, inhibits proliferation and invasion of triple-negative breast cancer cells” (Bioorg Med Chem, 2013)
